Results from PubChem BioAssay AID588425 (Johns Hopkins Ion Channel Center, 2011).
Activity calls are given as the source filed them.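 The calls were made as follows: active = any inhibition of the KCNQ1 potassium channel at some tested dose, with a fitted dose response curve; inactive = no inhibition at any dose or no curve fitted.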

Molecular target: Potassium voltage-gated channel subfamily KQT member 1 (Homo sapiens) (UniProt P51787)
Test: human KCNQ1 blockade by KCNQ2 inhibitors – automated patch clamp, KCNQ1-CHO cells, selectivity assay for KCNQ2 inhibitor project, SAR follow-up (AID 588425)
Settings: for IC50: automated patch clamp current; for current change, negative = inhibition: at 30 µM (top of the series)
Outline: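 Assay system: KCNQ1-expressing CHO cells; Medium: NaCl/HEPES external, KCl/K-gluconate internal solutions; Probe or stimulus: voltage stimulus from -70 mV holding, stepped to +40 mV; Timing: 2,000 ms depolarization per sweep; Signal: automated patch clamp, amphotericin B-perforated recording of potassium current; Read-out: percent current change relative to pre-compound current.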

Chain of Potassium voltage-gated channel subfamily KQT member 1 (Homo sapiens) (P51787 whole entry, looked up): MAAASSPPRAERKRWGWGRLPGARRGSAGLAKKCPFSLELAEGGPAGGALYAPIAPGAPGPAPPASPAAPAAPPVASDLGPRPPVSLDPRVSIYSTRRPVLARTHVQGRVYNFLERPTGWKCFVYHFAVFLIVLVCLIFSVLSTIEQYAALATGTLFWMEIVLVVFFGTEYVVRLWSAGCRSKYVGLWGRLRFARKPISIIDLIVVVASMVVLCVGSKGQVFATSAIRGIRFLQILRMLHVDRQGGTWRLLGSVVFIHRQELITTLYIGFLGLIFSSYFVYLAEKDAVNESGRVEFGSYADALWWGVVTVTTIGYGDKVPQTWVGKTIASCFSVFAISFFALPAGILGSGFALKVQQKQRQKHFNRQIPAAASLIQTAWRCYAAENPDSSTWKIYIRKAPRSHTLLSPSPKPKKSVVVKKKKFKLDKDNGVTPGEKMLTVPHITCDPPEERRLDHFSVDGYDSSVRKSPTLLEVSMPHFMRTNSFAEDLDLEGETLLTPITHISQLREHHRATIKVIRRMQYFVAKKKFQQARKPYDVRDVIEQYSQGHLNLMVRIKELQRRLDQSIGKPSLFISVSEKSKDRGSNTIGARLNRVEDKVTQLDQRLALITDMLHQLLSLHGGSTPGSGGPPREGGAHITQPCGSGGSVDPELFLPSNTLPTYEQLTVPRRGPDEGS

Row | Compound | IC50 | current change, negative = inhibition
1 | CCC(C(=O)Nc1ccccc1N1CCCC1)c1ccc(F)cc1 (stereo unspecified) | 6.8 µM | 
2 | CCC(C(=O)Nc1ccc(N2CCCC2)cc1)c1ccccc1 (stereo unspecified) | 29 µM | 
3 | CC[C@H](C(=O)Nc1ccc(N2CCCC2)cc1)c1ccccc1 |  | inactive
4 | CCC(C(=O)Nc1ccccc1N1CCCC1)c1ccc(Cl)c(Cl)c1 (stereo unspecified) | 9.96 µM | 
5 | CCC(C(=O)Nc1ccccc1N1CCCC1)c1ccc(Cl)cc1 (stereo unspecified) |  | inactive
6 | CC[C@@H](C(=O)Nc1ccc(N2CCCC2)cc1)c1ccccc1 | 14.9 µM | 
7 | CCC(C(=O)Nc1ccccc1N1CCCC1)c1cccc(C(F)(F)F)c1 (stereo unspecified) |  | inactive
8 | O=C(Nc1ccccc1N1CCCC1)C1CCc2ccccc21 (stereo unspecified) | 12.1 µM | 
9 | CCC(C(=O)Nc1ccccc1-n1cccc1)c1ccccc1 (stereo unspecified) | 13.7 µM | 
10 | CCC(C(=O)Nc1ccccc1N1CCCC1)c1ccc(F)c(F)c1 (stereo unspecified) | 2.58 µM | 
11 | CCC(C(=O)Nc1ccccc1-c1ccccc1)c1ccccc1 (stereo unspecified) |  | inactive

More lines, now with the values ahead:

Row | IC50 | current change, negative = inhibition | Compound
12 |  | inactive | CCC(C(=O)Nc1ccccc1N1CCCC1)c1ccccc1F (stereo unspecified)
13 | 29 µM |  | CC(C(=O)Nc1ccccc1N1CCCC1)c1ccccc1 (stereo unspecified)
14 | 8.67 µM |  | CC[C@@H](C(=O)Nc1ccccc1N1CCCC1)c1ccccc1
15 | 11.2 µM |  | CCC(C(=O)Nc1ccccc1N1CCCC1)c1cccc(Cl)c1 (stereo unspecified)
16 | 2.92 µM |  | CC[C@H](C(=O)Nc1ccccc1N1CCCC1)c1ccccc1
17 | 22.1 µM |  | CCC(C(=O)Nc1ccccc1N1CCCC1)c1cccc(OC)c1 (stereo unspecified)
18 |  | inactive | CCC(C(=O)Nc1ccccc1N1CCCC1)c1cccc(C)c1 (stereo unspecified)
19 |  | inactive | C[C@H](C(=O)Nc1ccccc1N1CCCC1)c1ccccc1
20 | 17.7 µM |  | CCC(C(=O)Nc1ccccc1N1CCCC1)c1cccc(F)c1 (stereo unspecified)
21 | 19.5 µM |  | CCC(C(=O)Nc1ccccc1N1CCCC1)c1ccccc1 (stereo unspecified)
